Assays:
Type in all cases: functional
Streptococcus pneumoniae [1] = assay: Antimicrobial activity against extended spectrum beta-lactamases-producing Streptococcus pneumoniae 10-1 after 18-24 hrs by two-fold serial dilution method
In short: (§1)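 Agar-medium twofold serial dilution against Gram-positive and Gram-negative strains; MIC taken as the lowest compound concentration giving complete inhibition of bacterial growth after incubation at 35 °C for 18-24 h.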

Pseudomonas aeruginosa [2] = assay: Antimicrobial activity against extended spectrum beta-lactamases-producing Pseudomonas aeruginosa 10-9 after 18-24 hrs by two-fold serial dilution method; in short: as §1
Staphylococcus aureus [3] = assay: Antimicrobial activity against extended spectrum beta-lactamases-producing methicillin-resistant Staphylococcus aureus 10-15 after 18-24 hrs by two-fold serial dilution method
In short: (§2)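 Agar twofold serial dilution MIC against clinical isolates. MIC was taken as the lowest concentration giving complete inhibition of bacterial growth after incubation at 35 °C for 18-24 h.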

[4] = system: Staphylococcus epidermidis; assay: Antimicrobial activity against extended spectrum beta-lactamases-producing methicillin-resistant Staphylococcus epidermidis 10-13 after 18-24 hrs by two-fold serial dilution method; in short: as §2
Streptococcus pneumoniae [5] = assay: Antimicrobial activity against extended spectrum beta-lactamases-producing Streptococcus pneumoniae 10-4 after 18-24 hrs by two-fold serial dilution method; in short: as §1
Klebsiella pneumoniae [6] = assay: Antimicrobial activity against extended spectrum beta-lactamases-producing Klebsiella pneumoniae 10-2 after 18-24 hrs by two-fold serial dilution method; in short: as §1
[7] = system: Staphylococcus epidermidis; assay: Antimicrobial activity against extended spectrum beta-lactamases-producing methicillin-sensitive Staphylococcus epidermidis 10-13 after 18-24 hrs by two-fold serial dilution method; in short: as §1
Escherichia coli [8] = assay: Antimicrobial activity against extended spectrum beta-lactamases-producing Escherichia coli 10-4 after 18-24 hrs by two-fold serial dilution method; in short: as §1
Klebsiella pneumoniae [9] = assay: Antimicrobial activity against extended spectrum beta-lactamases-producing Klebsiella pneumoniae 10-1 after 18-24 hrs by two-fold serial dilution method; in short: as §1
Escherichia coli [10] = assay: Antimicrobial activity against extended spectrum beta-lactamases-producing Escherichia coli 10-3 after 18-24 hrs by two-fold serial dilution method; in short: as §1
Pseudomonas aeruginosa [11] = assay: Antimicrobial activity against extended spectrum beta-lactamases-producing Pseudomonas aeruginosa 10-5 after 18-24 hrs by two-fold serial dilution method; in short: as §1
Escherichia coli [12] = assay: Antimicrobial activity against Escherichia coli 10-2 after 18-24 hrs by two-fold serial dilution method; in short: as §1
Klebsiella pneumoniae [13] = assay: Antimicrobial activity against Klebsiella pneumoniae 10-3 after 18-24 hrs by two-fold serial dilution method; in short: as §1
Staphylococcus aureus [14] = assay: Antimicrobial activity against extended spectrum beta-lactamases-producing methicillin-sensitive Staphylococcus aureus 10-13 after 18-24 hrs by two-fold serial dilution method; in short: as §1
Escherichia coli [15] = assay: Antimicrobial activity against Escherichia coli ATCC 25922 after 18-24 hrs by two-fold serial dilution method; in short: as §1
[16] = system: Staphylococcus epidermidis; assay: Antimicrobial activity against extended spectrum beta-lactamases-producing methicillin-sensitive Staphylococcus epidermidis 10-15 after 18-24 hrs by two-fold serial dilution method; in short: as §1
Enterococcus faecalis [17] = assay: Antimicrobial activity against Enterococcus faecalis 10-5 after 18-24 hrs by two-fold serial dilution method; in short: as §1
Enterococcus faecalis [18] = assay: Antimicrobial activity against Enterococcus faecalis 10-7 after 18-24 hrs by two-fold serial dilution method; in short: as §1
Pseudomonas aeruginosa [19] = assay: Antimicrobial activity against extended spectrum beta-lactamases-producing Pseudomonas aeruginosa 10-18 after 18-24 hrs by two-fold serial dilution method; in short: as §1
[20] = system: Staphylococcus epidermidis; assay: Antimicrobial activity against extended spectrum beta-lactamases-producing methicillin-sensitive Staphylococcus epidermidis 10-11 after 18-24 hrs by two-fold serial dilution method; in short: as §1
Staphylococcus aureus [21] = assay: Antimicrobial activity against Staphylococcus aureus ATCC […] after 18-24 hrs by two-fold serial dilution method; in short: as §1
Pseudomonas aeruginosa [22] = assay: Antimicrobial activity against extended spectrum beta-lactamases-producing Pseudomonas aeruginosa 10-20 after 18-24 hrs by two-fold serial dilution method; in short: as §1
Klebsiella pneumoniae [23] = assay: Antimicrobial activity against Klebsiella pneumoniae 10-2 after 18-24 hrs by two-fold serial dilution method; in short: as §1
Escherichia coli [24] = assay: Antimicrobial activity against Escherichia coli 10-3 after 18-24 hrs by two-fold serial dilution method; in short: as §1
Klebsiella pneumoniae [25] = assay: Antimicrobial activity against extended spectrum beta-lactamases-producing Klebsiella pneumoniae 10-3 after 18-24 hrs by two-fold serial dilution method; in short: as §1
Escherichia coli [26] = assay: Antimicrobial activity against extended spectrum beta-lactamases-producing Escherichia coli 10-2 after 18-24 hrs by two-fold serial dilution method; in short: as §1
Enterococcus faecium [27] = assay: Antimicrobial activity against Enterococcus faecium 10-5 after 18-24 hrs by two-fold serial dilution method; in short: as §1
Enterococcus faecium [28] = assay: Antimicrobial activity against Enterococcus faecium 10-9 after 18-24 hrs by two-fold serial dilution method; in short: as §1
Escherichia coli [29] = assay: Antimicrobial activity against Escherichia coli 10-1 after 18-24 hrs by two-fold serial dilution method; in short: as §1
Staphylococcus aureus [30] = assay: Antimicrobial activity against extended spectrum beta-lactamases-producing methicillin-sensitive Staphylococcus aureus 10-14 after 18-24 hrs by two-fold serial dilution method; in short: as §1
[31] = system: Staphylococcus epidermidis; assay: Antimicrobial activity against extended spectrum beta-lactamases-producing methicillin-resistant Staphylococcus epidermidis 10-10 after 18-24 hrs by two-fold serial dilution method; in short: as §2
Klebsiella pneumoniae [32] = assay: Antimicrobial activity against Klebsiella pneumoniae 10-4 after 18-24 hrs by two-fold serial dilution method; in short: as §1
Staphylococcus aureus [33] = assay: Antimicrobial activity against extended spectrum beta-lactamases-producing methicillin-resistant Staphylococcus aureus 10-11 after 18-24 hrs by two-fold serial dilution method; in short: as §2
Pseudomonas aeruginosa [34] = assay: Antimicrobial activity against Pseudomonas aeruginosa 10-12 after 18-24 hrs by two-fold serial dilution method; in short: as §1
Enterococcus faecalis [35] = assay: Antimicrobial activity against Enterococcus faecalis 10-6 after 18-24 hrs by two-fold serial dilution method; in short: as §1
Pseudomonas aeruginosa [36] = assay: Antimicrobial activity against extended spectrum beta-lactamases-producing Pseudomonas aeruginosa 10-15 after 18-24 hrs by two-fold serial dilution method; in short: as §1

Row | Compound | MIC (Streptococcus pneumoniae [1]) [mg/L] | MIC (Pseudomonas aeruginosa [2]) [mg/L] | MIC (Staphylococcus aureus [3]) [mg/L] | MIC [4] [mg/L] | MIC (Streptococcus pneumoniae [5]) [mg/L] | MIC (Klebsiella pneumoniae [6]) [mg/L] | MIC [7] [mg/L] | MIC (Escherichia coli [8]) [mg/L] | MIC (Klebsiella pneumoniae [9]) [mg/L] | MIC (Escherichia coli [10]) [mg/L] | MIC (Pseudomonas aeruginosa [11]) [mg/L] | MIC (Escherichia coli [12]) [mg/L] | MIC (Klebsiella pneumoniae [13]) [mg/L] | MIC (Staphylococcus aureus [14]) [mg/L] | MIC (Escherichia coli [15]) [mg/L] | MIC [16] [mg/L] | MIC (Enterococcus faecalis [17]) [mg/L] | MIC (Enterococcus faecalis [18]) [mg/L] | MIC (Pseudomonas aeruginosa [19]) [mg/L] | MIC [20] [mg/L] | further results
1 | COc1ccc(CO/N=C2\CN(c3nc4c(cc3F)c(=O)c(C(=O)O)cn4C3CC3)CC2CN)c(OC)c1OC.CS(=O)(=O)O (racemic) | 0.5 | 8 | 0.25 | 0.5 | 0.06 | > 128 | 0.03 | 4 | > 128 | 32 | 8 | 16 | 8 | 0.015 | 0.03 | 2 | 1 | 2 | 8 | 2 | MIC (Staphylococcus aureus [21]): 0.015 mg/L; MIC (Pseudomonas aeruginosa [22]): 4 mg/L; MIC (Klebsiella pneumoniae [23]): > 128 mg/L; MIC (Escherichia coli [24]): 16 mg/L; MIC (Klebsiella pneumoniae [25]): > 128 mg/L; MIC (Escherichia coli [26]): 128 mg/L; MIC (Enterococcus faecium [27]): 4 mg/L; MIC (Enterococcus faecium [28]): 8 mg/L; MIC (Escherichia coli [29]): 64 mg/L; MIC (Staphylococcus aureus [30]): 0.015 mg/L; MIC [31]: 2 mg/L; MIC (Klebsiella pneumoniae [32]): > 128 mg/L; MIC (Staphylococcus aureus [33]): 2 mg/L; MIC (Pseudomonas aeruginosa [34]): 8 mg/L; MIC (Enterococcus faecalis [35]): 2 mg/L; MIC (Pseudomonas aeruginosa [36]): 16 mg/L
2 | CS(=O)(=O)O.Cc1ccc(CO/N=C2\CN(c3nc4c(cc3F)c(=O)c(C(=O)O)cn4C3CC3)CC2CN)cc1C (racemic) | 0.125 | 4 | 0.25 | 1 | 0.5 | > 128 | 8 | 8 | > 128 | > 128 | 4 | 8 | 8 | 0.06 | 0.015 | 1 | 0.5 | 4 | 16 | 0.25 | MIC (Staphylococcus aureus [21]): 0.008 mg/L; MIC (Pseudomonas aeruginosa [22]): 8 mg/L; MIC (Klebsiella pneumoniae [23]): > 128 mg/L; MIC (Escherichia coli [24]): 8 mg/L; MIC (Klebsiella pneumoniae [25]): > 128 mg/L; MIC (Escherichia coli [26]): > 128 mg/L; MIC (Enterococcus faecium [27]): 8 mg/L; MIC (Enterococcus faecium [28]): 8 mg/L; MIC (Escherichia coli [29]): 64 mg/L; MIC (Staphylococcus aureus [30]): < 0.008 mg/L; MIC [31]: 1 mg/L; MIC (Klebsiella pneumoniae [32]): > 128 mg/L; MIC (Staphylococcus aureus [33]): 2 mg/L; MIC (Pseudomonas aeruginosa [34]): 4 mg/L; MIC (Enterococcus faecalis [35]): 4 mg/L; MIC (Pseudomonas aeruginosa [36]): 8 mg/L
3 | COc1ccc(CO/N=C2\CN(c3nc4c(cc3F)c(=O)c(C(=O)O)cn4C3CC3)CC2CN)c(OC)c1.CS(=O)(=O)O (racemic) | 1 | 8 | 0.25 | 0.5 | 4 | > 128 | 1 | 0.25 | > 128 | 32 | 4 | 8 | 8 | 1 | 0.125 | 4 | 0.5 | 2 | 16 | 4 | MIC (Staphylococcus aureus [21]): 0.06 mg/L; MIC (Pseudomonas aeruginosa [22]): 0.25 mg/L; MIC (Klebsiella pneumoniae [23]): > 128 mg/L; MIC (Escherichia coli [24]): 16 mg/L; MIC (Klebsiella pneumoniae [25]): > 128 mg/L; MIC (Escherichia coli [26]): > 128 mg/L; MIC (Enterococcus faecium [27]): 8 mg/L; MIC (Enterococcus faecium [28]): 8 mg/L; MIC (Escherichia coli [29]): > 128 mg/L; MIC (Staphylococcus aureus [30]): 0.06 mg/L; MIC [31]: 2 mg/L; MIC (Klebsiella pneumoniae [32]): > 128 mg/L; MIC (Staphylococcus aureus [33]): 1 mg/L; MIC (Pseudomonas aeruginosa [34]): 0.06 mg/L; MIC (Enterococcus faecalis [35]): 4 mg/L; MIC (Pseudomonas aeruginosa [36]): 8 mg/L
4 | COc1cc(CO/N=C2\CN(c3nc4c(cc3F)c(=O)c(C(=O)O)cn4C3CC3)CC2CN)c([N+](=O)[O-])cc1OC.CS(=O)(=O)O (racemic) | 1 | 16 | 1 | 1 | 0.125 | > 128 | 0.25 | 4 | > 128 | > 128 | 16 | 8 | 4 | 0.125 | 0.25 | 8 | 0.125 | 2 | 16 | 2 | MIC (Staphylococcus aureus [21]): 0.015 mg/L; MIC (Pseudomonas aeruginosa [22]): 32 mg/L; MIC (Klebsiella pneumoniae [23]): > 128 mg/L; MIC (Escherichia coli [24]): 32 mg/L; MIC (Klebsiella pneumoniae [25]): > 128 mg/L; MIC (Escherichia coli [26]): > 128 mg/L; MIC (Enterococcus faecium [27]): 8 mg/L; MIC (Enterococcus faecium [28]): 16 mg/L; MIC (Escherichia coli [29]): > 128 mg/L; MIC (Staphylococcus aureus [30]): 0.125 mg/L; MIC [31]: 1 mg/L; MIC (Klebsiella pneumoniae [32]): > 128 mg/L; MIC (Staphylococcus aureus [33]): 2 mg/L; MIC (Pseudomonas aeruginosa [34]): 16 mg/L; MIC (Enterococcus faecalis [35]): 16 mg/L; MIC (Pseudomonas aeruginosa [36]): 32 mg/L
5 | COc1cc(Br)c(CO/N=C2\CN(c3nc4c(cc3F)c(=O)c(C(=O)O)cn4C3CC3)CC2CN)cc1OC.CS(=O)(=O)O (racemic) | 1 | > 128 | 0.125 | 0.25 | 0.125 | > 128 | 0.03 | > 128 | > 128 | > 128 | > 128 | > 128 | > 128 | 0.03 | 0.5 | 2 | 1 | 2 | > 128 | 0.5 | MIC (Staphylococcus aureus [21]): < 0.008 mg/L; MIC (Pseudomonas aeruginosa [22]): > 128 mg/L; MIC (Klebsiella pneumoniae [23]): > 128 mg/L; MIC (Escherichia coli [24]): > 128 mg/L; MIC (Klebsiella pneumoniae [25]): > 128 mg/L; MIC (Escherichia coli [26]): > 128 mg/L; MIC (Enterococcus faecium [27]): 64 mg/L; MIC (Enterococcus faecium [28]): 64 mg/L; MIC (Escherichia coli [29]): > 128 mg/L; MIC (Staphylococcus aureus [30]): 0.5 mg/L; MIC [31]: 0.5 mg/L; MIC (Klebsiella pneumoniae [32]): > 128 mg/L; MIC (Staphylococcus aureus [33]): > 128 mg/L; MIC (Pseudomonas aeruginosa [34]): > 128 mg/L; MIC (Enterococcus faecalis [35]): 4 mg/L; MIC (Pseudomonas aeruginosa [36]): > 128 mg/L
